The results in this text go back to ChEMBL document CHEMBL1133698, “Novel ligands lacking a positive charge for the delta- and mu-opioid receptors” (J Med Chem, 2000).

Assay [1] concerns the target Mu-type opioid receptor (Rattus norvegicus, UniProt P33535). The assay can be described thus: Binding affinity was determined by displacement of [3H]- DAMGO at Opioid receptor mu 1 in rat brain membrane homogenates. Format: cell membranes. The procedure, abridged:
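Rat brain membranes, [3H]DAMGO at 0.72 nM, 2 h at 25 °C. Enzyme inhibitor cocktail in buffer (bestatin 100 µM, captopril 1.0 µM, thiorphan 1.0 µM, Leu-Leu 100 µM). IC50 from log dose-displacement curves. Ki by Cheng-Prusoff using Kd 1.3 nM. Mean of three to six determinations ± SEM.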

Assay [2] addresses Delta-type opioid receptor (Rattus norvegicus, UniProt P33533). The assay can be described thus: Binding affinity was determined by displacement of [3H]- DSLET at Opioid receptor delta 1 in rat brain membrane homogenates. Format: cell membranes. Summed up: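 Rat brain membranes, [3H]DSLET at 0.78 nM, 2 h at 25 °C, with a peptidase inhibitor cocktail in buffer. Poorly soluble peptides dissolved in DMSO, diluted in buffer, filtered, and concentration set by optical density. IC50 from log dose-displacement curves. Ki by Cheng-Prusoff with Kd 2.6 nM. Mean of three to six determinations ± SEM.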

For assay [3], the species on record is Mus musculus. The assay can be described thus: Antagonist activity was determined against the selective delta -agonist DPDPE in the MVD (mouse vas deferens) assay. Format: functional. The procedure, abridged:
(§1)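 Mouse vas deferens, electrically evoked contractions. DPDPE IC50 measured with and without a fixed antagonist concentration (50 to 4000 nM). Ke = a/(DR − 1), where DR is the ratio of agonist IC50 values. Mean of three to six determinations ± SEM.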

Assay [4] is filed under the species Cavia porcellus. The experiment in a line: (§2) Antagonist activity was determined against the selective delta -agonist TAPP in the GPI (guinea pig ileum) assay. Type of assay: functional. Summed up: (§3)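 Guinea pig ileum, electrically evoked contractions. µ-Agonist TAPP IC50 measured with and without antagonist at a fixed 500 nM. Ke = a/(DR − 1) from the IC50 ratio. Mean of three to six determinations ± SEM.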

The species named for assay [5] is Cavia porcellus. The description is as §2. Type of assay: functional, organism-based. The procedure, abridged:
as §3

The species entered for assay [6] is Mus musculus. The experiment in a line: Antagonist activity was determined against the selective delta -agonist DPDPE by inhibition of electrically evoked contractions of the mouse vas deferens. Format: functional. The procedure, abridged:
as §1

SMILES strings stand for the structures. Where a SMILES comes first, the peptide text is derived from it. Bridges are numbered along the chain shown (N, C = ends). [ ]: non-standard residue; d: D form. 2Nal = N[C@@H](Cc1ccc2ccccc2c1)C(=O)O; Dmt = Cc1cc(O)cc(C)c1C[C@H](N)C(=O)O; dOrn = NCCC[C@@H](N)C(=O)O

Chain of Mu-type opioid receptor (P33535 whole entry, looked up): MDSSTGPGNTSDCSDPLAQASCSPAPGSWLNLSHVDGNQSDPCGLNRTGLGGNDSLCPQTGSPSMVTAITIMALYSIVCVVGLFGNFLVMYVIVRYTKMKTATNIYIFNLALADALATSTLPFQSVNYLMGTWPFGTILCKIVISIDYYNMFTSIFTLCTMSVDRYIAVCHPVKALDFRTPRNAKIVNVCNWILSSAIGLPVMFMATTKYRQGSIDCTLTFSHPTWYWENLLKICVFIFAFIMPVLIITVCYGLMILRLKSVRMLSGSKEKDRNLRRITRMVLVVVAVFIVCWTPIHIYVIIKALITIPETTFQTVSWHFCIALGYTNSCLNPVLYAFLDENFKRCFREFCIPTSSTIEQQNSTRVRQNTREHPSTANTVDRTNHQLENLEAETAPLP
Chain of Delta-type opioid receptor (P33533 whole entry, looked up): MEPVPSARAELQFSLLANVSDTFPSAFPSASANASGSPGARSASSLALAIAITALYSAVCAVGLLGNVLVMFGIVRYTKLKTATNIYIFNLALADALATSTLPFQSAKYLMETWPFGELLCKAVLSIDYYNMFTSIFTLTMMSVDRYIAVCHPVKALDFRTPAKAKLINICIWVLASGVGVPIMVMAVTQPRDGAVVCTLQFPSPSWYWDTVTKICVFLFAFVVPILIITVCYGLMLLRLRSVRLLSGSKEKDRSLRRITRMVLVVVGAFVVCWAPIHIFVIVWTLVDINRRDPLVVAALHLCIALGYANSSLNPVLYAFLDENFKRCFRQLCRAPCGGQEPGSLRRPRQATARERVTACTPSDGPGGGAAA

`Cc1cc(O)cc(C)c1CCC(=O)N[C@@H]1CCCNC(=O)CNC(=O)[C@H]2CCCN2C(=O)[C@H](Cc2ccc3ccccc3c2)NC1=O`: the Ki in assay [1] turned out to be 450 nM; in assay [2], 109 nM. The figures for the Ke in assay [3] and in assay [4] were 121 nM and 237 nM, respectively.
For `Cc1cc(O)cc(C)c1C[C@H](NC=O)C(=O)N[C@@H]1CCCNC(=O)CNC(=O)[C@H]2CCCN2C(=O)[C@H](Cc2ccc3ccccc3c2)NC1=O` the same measures were 218 nM, 32.8 nM, 16.3 nM and 216 nM.
Take `C[C@@H](O)[C@@H]1NC(=O)[C@H](CC2CCCCC2)NC(=O)[C@@H](Cc2c[nH]c3ccccc23)NC(=O)[C@H](Cc2ccccc2)NC(=O)[C@@H]2CCCN2C(=O)[C@H](Cc2ccccc2)NC1=O`: the inhibition constant (Ki) in assay [1] was > 10000 nM; in assay [2], 486 nM. The Ke in assay [3] came out at 202 nM.
For the molecule `C[C@@H](O)[C@@H]1NC(=O)[C@H](Cc2ccc(O)cc2)NC(=O)[C@@H](Cc2c[nH]c3ccccc23)NC(=O)[C@H](Cc2cccc3ccccc23)NC(=O)[C@@H]2CCCN2C(=O)[C@H](Cc2ccccc2)NC1=O`, the Ki in assay [1] was > 10000 nM; in assay [2] it was 152 nM. In assay [3], the Ke stood at 128 nM.
For `C[C@@H](O)[C@@H]1NC(=O)[C@H](Cc2ccc(O)cc2)NC(=O)[C@@H](Cc2c[nH]c3ccccc23)NC(=O)[C@H](Cc2ccc3ccccc3c2)NC(=O)[C@@H]2CCCN2C(=O)[C@H](Cc2ccccc2)NC1=O` the same measures were > 10000 nM, 1070 nM and 2460 nM.
As to `Cc1cc(O)cc(C)c1C[C@H](N)C(=O)N[C@@H]1CCCNC(=O)CNC(=O)[C@H]2CCCN2C(=O)[C@H](Cc2ccc3ccccc3c2)NC1=O` (H-[Dmt][dOrn][2Nal][dP]G; lactam 2-C), the Ki is 0.476 nM in assay [1] and 0.467 nM in assay [2]. The Ke in assay [3] is 2.13 nM. The half-inhibitory concentration (IC50) in assay [5] worked out at 7.88 nM.
As to `C[C@@H](O)[C@@H]1NC(=O)[C@H](Cc2ccc(O)cc2)NC(=O)[C@@H](Cc2c[nH]c3ccccc23)NC(=O)[C@H](Cc2ccccc2)NC(=O)[C@@H]2CCCN2C(=O)[C@H](Cc2ccccc2)NC1=O` (cyclo(FPF[dW]YT)), the Ki in assay [1] was > 10000 nM; in assay [2], 759 nM. Further, in assay [6], the Ke came out at 238 nM.
